Measured values published in ChEMBL document CHEMBL5331087, “Targeted AURKA degradation: Towards new therapeutic agents for neuroblastoma” (Eur J Med Chem, 2023).
The source made the active and inactive calls. The rule behind the calls is not given here.

Experiments:
[1] = target: T1, Protein cereblon/Aurora kinase A (Homo sapiens) (UniProt O14965+Q96SW2); assay: PROTAC activity at AURKA/CRBN in human NGP cells assessed as reduction in AURKA level at 100 nM measured for 24 hrs by Western blot analysis relative to control; type: cell-based; set-up: scale not given: the % may be the effect or the level left
T1 sequence (Q96SW2 whole entry, looked up, one chain of several): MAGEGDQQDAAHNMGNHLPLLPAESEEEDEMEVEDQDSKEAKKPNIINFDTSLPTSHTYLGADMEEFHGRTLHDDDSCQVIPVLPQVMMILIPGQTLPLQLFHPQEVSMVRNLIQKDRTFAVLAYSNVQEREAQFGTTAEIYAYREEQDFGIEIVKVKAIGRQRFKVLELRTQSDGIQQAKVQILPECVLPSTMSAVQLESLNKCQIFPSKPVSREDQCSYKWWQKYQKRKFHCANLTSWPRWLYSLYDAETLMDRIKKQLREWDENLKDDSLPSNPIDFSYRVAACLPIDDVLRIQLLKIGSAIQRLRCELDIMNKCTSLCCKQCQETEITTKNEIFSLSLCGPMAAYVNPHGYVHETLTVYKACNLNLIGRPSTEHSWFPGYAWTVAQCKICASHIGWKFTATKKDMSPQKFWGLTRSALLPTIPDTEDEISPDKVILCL
Outline: (§1)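 NGP cells were seeded at about 2×10^6 per flask, adhered for 48 h, and were then treated for 24 h with DMSO matched. Lysis was in RIPA with protease/phosphatase inhibitors. AURKA was quantified by capillary Simple Western with peak areas normalised to vinculin. Fold change is relative to DMSO (mean ± SD, n = 3).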

[2] = target: T1, Protein cereblon/Aurora kinase A (Homo sapiens); assay: PROTAC activity at AURKA/CRBN in human NGP cells assessed as AURKA degradation at 1000 nM measured for 24 hrs by Western blot analysis relative to control; type: cell-based; outline: as §1
[3] = target: T1, Protein cereblon/Aurora kinase A (Homo sapiens); assay: PROTAC activity at AURKA/CRBN in human NGP cells assessed as reduction in AURKA level at 10 nM measured for 24 hrs by Western blot analysis relative to control; type: cell-based; set-up: scale not given: the % may be the effect or the level left; outline: as §1
[4] = Antiproliferative activity against human NGP cells assessed as reduction in cell viability incubated for 48 hrs; type: functional, cell-based
Outline: (§2)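 Cells were grown in RPMI 1640 with 10% FCS and 2 mM L-glutamine. Seeding was 4500 cells/well for NGP, IMR-32 and N206, and 2100 cells/well for SK-N-AS, with adherence overnight. Compound was dispensed over a concentration range in triplicate. Confluence was imaged live for 48 h and normalised to the DMSO control. Absolute IC50 came from a four-parameter variable-slope fit (n = 4).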

[5] = target: T1, Protein cereblon/Aurora kinase A (Homo sapiens); assay: PROTAC activity at AURKA/CRBN in human NGP cells assessed as AURKA degradation measured for 24 hrs by Western blot analysis; type: cell-based; details: dose 10-1000 nM
[6] = target: T1, Protein cereblon/Aurora kinase A (Homo sapiens); assay: PROTAC activity at AURKA/CRBN in human NGP cells assessed as AURKA degradation at 10 to 1000 nM measured for 24 hrs by Western blot analysis relative to control; type: cell-based; details: dose 10-1000 nM; outline: as §1
[7] = target: T1, Protein cereblon/Aurora kinase A (Homo sapiens); assay: PROTAC activity at AURKA/CRBN in human NGP cells assessed as AURKA degradation at 10 nM measured for 24 hrs by Western blot analysis relative to control; type: cell-based; outline: as §1
[8] = target: T2, Aurora kinase A (Homo sapiens) (UniProt O14965); assay: Induction of AURKA degradation (unknown origin) measured for 6 hrs relative to control
T2 sequence (whole entry): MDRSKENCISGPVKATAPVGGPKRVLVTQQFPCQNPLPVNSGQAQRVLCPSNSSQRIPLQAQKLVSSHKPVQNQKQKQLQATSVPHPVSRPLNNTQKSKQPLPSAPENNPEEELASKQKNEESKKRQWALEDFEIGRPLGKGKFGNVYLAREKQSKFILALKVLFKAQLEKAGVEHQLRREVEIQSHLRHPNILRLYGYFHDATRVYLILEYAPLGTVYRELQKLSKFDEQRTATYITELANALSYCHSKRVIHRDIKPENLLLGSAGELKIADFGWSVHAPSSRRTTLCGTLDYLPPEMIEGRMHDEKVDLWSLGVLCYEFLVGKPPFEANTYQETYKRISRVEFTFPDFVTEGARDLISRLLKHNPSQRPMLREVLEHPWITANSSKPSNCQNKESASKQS

Aurora kinase A = target: T3, Aurora kinase A (Homo sapiens, UniProt O14965); assay: Induction of AURKA degradation (unknown origin) measured for 6 hrs
T3 sequence (O14965 whole entry): T2 sequence (whole entry)

IMR-32 [9] = assay: Antiproliferative activity against human IMR-32 cells assessed as reduction in cell viability incubated for 48 hrs; type: functional, cell-based; details: IMR-32, 48 h; outline: as §2
SK-N-AS [10] = assay: Antiproliferative activity against human SK-N-AS cells assessed as reduction in cell viability incubated for 48 hrs relative to control; type: functional
Outline: (§3)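 Cells grown in RPMI 1640 with 10% fetal calf serum, 2 mM L-glutamine and penicillin/streptomycin at 37 °C, 5% CO2. Seeded at 4500 (IMR-32) or 2100 (SK-N-AS) cells/well in 384-well plates and left to adhere overnight. Concentration range dispensed in triplicate. Confluence tracked by IncuCyte live-cell imaging, and 48h values normalized to DMSO. Absolute IC50 taken from a four-parameter variable-slope fit (n = 4).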

NGP = assay: Antiproliferative activity against human NGP cells assessed as reduction in cell viability incubated for 48 hrs relative to control; type: functional
[11] = Growth inhibition of patient derived 000GKX Neuroblastoma organoid assessed as reduction in viability […] by CellTiter Glo 3D assay; type: functional, tissue-based, Homo sapiens; details: Homo sapiens, Neuroblastoma organoid; read-out: IC50
Outline: (§4)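 Patient-derived organoids were dissociated to single cells with Accutase and seeded in NB organoid medium at 5000 (000GKX), 20000 (NB059), 5000 (NB067) or 3000 (NB139) cells/well. Compound was added after 24 h over a concentration range in triplicate, with DMSO matched. Incubation was 120 h at 37 °C and 5% CO2. Viability was read by CellTiter-Glo 3D, and absolute IC50 derived (n = 1).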

Homo sapiens [12] = organism: Homo sapiens; assay: Growth inhibition of patient derived 000GKX Neuroblastoma organoid assessed as reduction in viability incubated for […] by CellTiter Glo 3D assay relative to control; type: functional
IMR-32 [13] = assay: Antiproliferative activity against human IMR-32 cells assessed as reduction in cell viability incubated for 48 hrs relative to control; type: functional; outline: as §3
[14] = Growth inhibition of patient derived NB067 Neuroblastoma organoid assessed as reduction in viability […] by CellTiter Glo 3D assay; type: functional, tissue-based; details: Homo sapiens; outline: as §4
[15] = target: T1, Protein cereblon/Aurora kinase A (Homo sapiens); assay: PROTAC activity at AURKA/CRBN in human NGP cells assessed as AURKA degradation at 10 to 1000 nM measured for 24 hrs by immunoblotting analysis; type: cell-based; details: dose 10-1000 nM; outline: as §1
Homo sapiens [16] = organism: Homo sapiens; assay: Growth inhibition of patient derived NB059 Neuroblastoma organoid assessed as reduction in viability incubated for […] by CellTiter Glo 3D assay relative to control; type: functional
Homo sapiens [17] = organism: Homo sapiens; assay: Growth inhibition of patient derived NB067 Neuroblastoma organoid assessed as reduction in viability incubated for […] by CellTiter Glo 3D assay relative to control; type: functional
[18] = Growth inhibition of patient derived NB059 Neuroblastoma organoid assessed as reduction in viability incubated for 48 hrs by CellTiter Glo 3D assay; type: functional, tissue-based, Homo sapiens; details: in the assay text read “120 hrs” for “48 hrs”; outline: as §4
[19] = Antiproliferative activity against human N206 cells assessed as reduction in cell viability incubated for 48 hrs; type: functional, cell-based; outline: as §2
N206 = assay: Antiproliferative activity against human N206 cells assessed as reduction in cell viability incubated for 48 hrs relative to control; type: functional
Homo sapiens [20] = organism: Homo sapiens; assay: Growth inhibition of patient derived NB139 Neuroblastoma organoid assessed as reduction in viability incubated for […] by CellTiter Glo 3D assay relative to control; type: functional
[21] = target: T4, N-myc proto-oncogene protein (Homo sapiens) (UniProt P04198); assay: Induction of MYCN degradation in human NGP cells at 500 nM measured upto 72 hrs by Western blot analysis; type: cell-based
T4 sequence (whole entry): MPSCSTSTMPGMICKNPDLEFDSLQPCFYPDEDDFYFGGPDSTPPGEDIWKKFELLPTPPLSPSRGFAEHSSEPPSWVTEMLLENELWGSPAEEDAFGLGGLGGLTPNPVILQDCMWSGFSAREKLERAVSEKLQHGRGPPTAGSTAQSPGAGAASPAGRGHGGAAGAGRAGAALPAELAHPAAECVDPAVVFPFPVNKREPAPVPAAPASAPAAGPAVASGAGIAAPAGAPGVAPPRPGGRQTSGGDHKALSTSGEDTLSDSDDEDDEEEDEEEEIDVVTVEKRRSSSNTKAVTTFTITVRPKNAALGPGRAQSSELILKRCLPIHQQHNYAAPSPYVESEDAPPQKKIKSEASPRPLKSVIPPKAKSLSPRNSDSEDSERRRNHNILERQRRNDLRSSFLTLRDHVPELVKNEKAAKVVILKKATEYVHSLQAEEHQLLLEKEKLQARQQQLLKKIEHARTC
Outline: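 NGP cells were treated with 500 nM compound and harvested at 0, 1, 3, 6, 24, 48 and 72 h. RIPA lysates (35 µg) were run on 10% SDS-PAGE and blotted to nitrocellulose. AURKA and MYCN were probed with vinculin as loading control and quantified by densitometry. Values are percent remaining relative to the DMSO control at each timepoint (n = 3).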

SK-N-AS [22] = assay: Antiproliferative activity against human SK-N-AS cells assessed as reduction in cell viability incubated for 48 hrs; type: functional, cell-based; details: sk-n-as; outline: as §2
[23] = Growth inhibition of patient derived NB139 Neuroblastoma organoid assessed as reduction in viability […] by CellTiter Glo 3D assay; type: functional, tissue-based; details: Homo sapiens; outline: as §4
[24] = target: T1, Protein cereblon/Aurora kinase A (Homo sapiens); assay: PROTAC activity at AURKA/CRBN in human NGP cells assessed as downregulation of AURKA level at 10 to 1000 nM measured for 24 hrs by Western blot analysis; type: cell-based; details: dose 10-1000 nM; outline: as §1
[25] = target: T1, Protein cereblon/Aurora kinase A (Homo sapiens); assay: PROTAC activity at AURKA/CRBN in human NGP cells assessed as AURKA degradation at 0.1 to 1000 nM measured for 24 hrs by Western blot analysis relative to control; type: cell-based; details: dose 0.1-1000 nM; outline: as §1

O=C1CCC(N2C(=O)c3ccc(OCCOCCNC(=O)[C@]4(Cc5cccc(Nc6nccs6)n5)CC[C@@H](Oc5cccc(Cl)c5F)CC4)cc3C2=O)C(=O)N1 (stereo partly drawn)
Activity [1]: 17% | Activity [2]: Active | Activity [3]: 45% | IC50 [4]: 0.0633 µM

O=C(COc1cccc2c1C(=O)N(C1CCC(=O)NC1=O)C2=O)NCCOCCOCCNC(=O)[C@]1(Cc2cccc(Nc3nccs3)n2)CC[C@@H](Oc2cccc(Cl)c2F)CC1 (stereo partly drawn)
IC50 [4]: 0.0833 µM | Activity [5]: Active

O=C1CCC(N2C(=O)c3ccc(OCCOCCOCCOCCOCCNC(=O)[C@]4(Cc5cccc(Nc6nccs6)n5)CC[C@@H](Oc5cccc(Cl)c5F)CC4)cc3C2=O)C(=O)N1 (stereo partly drawn)
Emax [6]: 85% | Emax [7]: 85% | IC50 [4]: 0.034 µM

O=C1CCC(N2C(=O)c3cccc(OCCOCCOCCNC(=O)[C@]4(Cc5cccc(Nc6nccs6)n5)CC[C@@H](Oc5cccc(Cl)c5F)CC4)c3C2=O)C(=O)N1 (stereo partly drawn)
Emax [6]: 85% | IC50 [4]: 0.0808 µM | Activity [5]: Active

O=C1CCC(N2C(=O)c3cccc(OCCOCCNC(=O)[C@]4(Cc5cccc(Nc6nccs6)n5)CC[C@@H](Oc5cccc(Cl)c5F)CC4)c3C2=O)C(=O)N1 (stereo partly drawn)
Activity [6]: inactive | IC50 [4]: 1.31 µM | Activity [5]: inactive

O=C1CCC(N2C(=O)c3cccc(OCCOCCOCCOCCOCCNC(=O)[C@]4(Cc5cccc(Nc6nccs6)n5)CC[C@@H](Oc5cccc(Cl)c5F)CC4)c3C2=O)C(=O)N1 (stereo partly drawn)
Emax [6]: 85% | IC50 [4]: 0.0509 µM | Activity [5]: Active

O=C(COc1cccc2c1C(=O)N(C1CCC(=O)NC1=O)C2=O)NCCOCCOCCOCCNC(=O)[C@]1(Cc2cccc(Nc3nccs3)n2)CC[C@@H](Oc2cccc(Cl)c2F)CC1 (stereo partly drawn)
Emax [8]: 82% | DC50 (Aurora kinase A): 0.003 µM | IC50 [4]: 0.102 µM

O=C(O)[C@]1(Cc2cccc(Nc3nccs3)n2)CC[C@@H](Oc2cccc(Cl)c2F)CC1 [MK-5108]
IC50 (IMR-32 [9]): 0.199 µM | Emax (SK-N-AS [10]): 58.5% | Emax (NGP): 32.9% | IC50 [11]: 0.483 µM | Emax (Homo sapiens [12]): 59.5% | Emax (IMR-32 [13]): 20.4% | IC50 [14]: 0.0753 µM | Activity [15]: inactive | Emax (Homo sapiens [16]): 75.9% | Emax (Homo sapiens [17]): 14.2% | IC50 [18]: Not Active | IC50 [19]: Not Active | Emax (N206): 53.2% | Emax (Homo sapiens [20]): 44.1% | Activity [21]: Active | IC50 (SK-N-AS [22]): Not Active | IC50 [4]: 0.362 µM | IC50 [23]: 0.9 µM

O=C1CCC(N2C(=O)c3ccc(OCCOCCOCCNC(=O)[C@]4(Cc5cccc(Nc6nccs6)n5)CC[C@@H](Oc5cccc(Cl)c5F)CC4)cc3C2=O)C(=O)N1 (stereo partly drawn)
Emax [6]: 85% | IC50 [4]: 0.0699 µM

CN1C(=O)CCC(N2C(=O)c3cccc(OCCOCCOCCOCCNC(=O)[C@]4(Cc5cccc(Nc6nccs6)n5)CC[C@@H](Oc5cccc(Cl)c5F)CC4)c3C2=O)C1=O (stereo partly drawn)
Activity [24]: inactive | IC50 [4]: 1.1 µM

COc1cc(Nc2ncc3c(n2)-c2ccc(Cl)cc2C(c2c(F)cccc2OC)=NC3)ccc1C(=O)NCCOCCOCCNC(=O)COc1cccc2c1C(=O)N(C1CCC(=O)NC1=O)C2=O (stereo not drawn)
Emax [25]: 73% | IC50 [4]: 0.877 µM

O=C1CCC(N2C(=O)c3ccc(OCCOCCOCCOCCNC(=O)[C@]4(Cc5cccc(Nc6nccs6)n5)CC[C@@H](Oc5cccc(Cl)c5F)CC4)cc3C2=O)C(=O)N1 (stereo partly drawn)
Emax [6]: 85% | Emax [7]: 85% | IC50 [4]: 0.0401 µM
